Results published in ChEMBL document CHEMBL1250446, “Novel targets for Huntington's disease in an mTOR-independent autophagy pathway” (Nat Chem Biol, 2008).
One block for each compound: values may come before it. Active and inactive are the calls of the source. No cut-off for these calls is given here. Residues, ends and D or L forms follow the SMILES beside them.

What was measured:
[1] = system: HeLa; experiment: Induction of autophagy in human HeLa cells expressing EGFP-LC3 assessed as increase in LC3-2 level at 50 uM in presence of 400 nM bafilomycin A1; format: functional, cell-based
[2] = system: COS-7; experiment: Induction of autophagy in african green monkey COS7 cells assessed as increase in LC3-2 vesicle at 50 uM after 24 hrs by immunofluorescence assay; format: functional, cell-based; details: Chlorocebus aethiops
Method in brief: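 Fixed COS-7 cells, after 24 h exposure, immunostained for LC3 with an anti-LC3 primary and Alexa-conjugated secondary; confocal imaging of LC3-positive vesicles.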

[3] = system: PC-12; experiment: Induction of autophagy in differentiated rat stable inducible PC12 cells expressing A53T alpha-synuclein assessed as A53T alpha-synuclein clearance at 10 uM after 96 hrs by calpain activation assay; format: functional, cell-based
[4] = system: COS-7; experiment: Induction of autophagy in african green monkey COS7 cells expressing EGFP-LC3 assessed as increase in EGFP-LC3 vesicle at 50 uM after 24 hrs; format: functional, cell-based; details: Chlorocebus aethiops
[5] = system: PC-12; experiment: Induction of autophagy in undifferentiated rat stable inducible PC12 cells expressing A53T alpha-synuclein assessed as A53T alpha-synuclein clearance at 10 uM after 96 hrs by calpain activation assay; format: functional, cell-based
[6] = system: COS-7; experiment: Induction of autophagy in african green monkey COS7 cells expressing EGFP-HDQ74/rheb assessed as reduction in EGFP-HDQ74 aggregation at 50 uM after 48 hrs; format: functional, cell-based; details: Chlorocebus aethiops
[7] = system: PC-12; experiment: Induction of autophagy in undifferentiated rat stable inducible PC12 cells expressing EGFP-HDQ74 assessed as EGFP-HDQ74 clearance at 10 uM after 96 hrs by calpain activation assay; format: functional, cell-based
[8] = system: COS-7; experiment: Induction of autophagy in african green monkey COS7 cells expressing EGFP-HDQ74 assessed as inhibition of PLC-epsilon overexpression-induced EGFP-HDQ74 aggregation at 50 uM after 48 hrs; format: functional, cell-based; details: Chlorocebus aethiops
[9] = system: COS-7; experiment: Induction of autophagy in african green monkey COS7 cells assessed as increase in autophagosome at 50 uM after 24 hrs by electron microscopy; format: functional, cell-based; details: Chlorocebus aethiops
Method in brief: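 COS-7 cells exposed 24 h, fixed, and examined by electron microscopy. Early and late autophagosome-like structures were counted per 50 cell profiles. Student's t-test; error bars are standard error of the mean.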

[10] = system: PC-12; experiment: Induction of autophagy in differentiated rat stable inducible PC12 cells expressing EGFP-HDQ74 assessed as EGFP-HDQ74 clearance at 10 uM after 96 hrs by calpain activation assay; format: functional, cell-based
[11] = system: COS-7; experiment: Induction of autophagy in african green monkey COS7 cells expressing PLC-epsilon assessed as calpain activation at 2.5 uM after 30 mins by immunoblotting analysis; format: functional, cell-based; details: Chlorocebus aethiops
Method in brief: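 Calpain activation in COS-7 after 30 min exposure, alongside 2.5 μM thapsigargin where applied; immunoblot of the active calpain small subunit.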

[12] = system: SK-N-MC; experiment: Cytotoxicity against human SK-N-MC cells expressing EGFP-HDQ74 at 1 uM after 48 hrs; format: cell-based
[13] = organism: Danio rerio; experiment: Protection of neurodegeneration in zebrafish Huntington's disease model expressing EGFP-tagged huntingtin exon with EGFP-HDQ71 in rod photoreceptor assessed as induction of rhodopsin expression at 1 uM; format: functional, organism-based
Method in brief: (§1)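 Zebrafish larvae dark-reared 3–9 d.p.f. with drug in E3, refreshed daily, then lysed in RIPA/DTT. Western blot with anti-rhodopsin (Zpr3, 1:1000), anti-Zpr1 and anti-EGFP antibodies; ECL detection.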

[14] = system: SK-N-SH; experiment: Induction of autophagy in human SK-N-SH cells assessed as inhibition of Bay K8644-induced calpain activation; format: functional, cell-based
Method in brief: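 SK-N-SH cells pretreated 15 min, then given 1 μM (±)-Bay K8644 for 4 h. The active calpain small subunit was detected by immunoblot.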

[15] = organism: Danio rerio; experiment: Protection of neurodegeneration in zebrafish Huntington's disease model expressing EGFP-tagged huntingtin exon with EGFP-HDQ71 in rod photoreceptor assessed as induction of rhodopsin expression at 3 uM; format: functional, organism-based; method in brief: as §1
[16] = system: SK-N-MC; experiment: Induction of autophagy in Atg positive human SK-N-MC cells expressing EGFP-HDQ74 at 1 uM after 48 hrs; format: functional, cell-based
[17] = organism: Mus musculus; experiment: Induction of autophagy in Atg deficient mouse […] expressing EGFP-HDQ74 at 1 uM after 48 hrs; format: functional
[18] = system: SK-N-SH (Homo sapiens); experiment: Induction of autophagy in human SK-N-SH cells expressing EGFP-HDQ74 assessed as reduction in EGFP-HDQ74 aggregation at 1 uM after 48 hrs by densitometric analysis
[19] = system: PC-12; experiment: Induction of autophagy in rat stable inducible PC12 cells expressing A53T alpha-synuclein assessed as A53T alpha-synuclein clearance at 500 uM after 24 hrs by densitometric analysis; format: functional, cell-based
Method in brief: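 Inducible PC12 A53T α-synuclein (HA) cells induced with 1 μg/ml doxycycline for 48 h. Doxycycline then removed for 24 h with compound or DMSO. Remaining protein measured by anti-HA immunoblot, densitometry relative to actin.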

[20] = system: COS-7; experiment: Induction of autophagy in african green monkey COS7 cells expressing EGFP-HDQ74/m-calpain assessed as decrease in EGFP-HDQ74 aggregation at 500 uM after 48 hrs; format: functional, cell-based; details: Chlorocebus aethiops
[21] = system: PC-12; experiment: Induction of autophagy in rat stable inducible PC12 cells expressing A53T alpha-synuclein assessed as inhibition of PACAP-retarded A53T alpha-synuclein clearance at 500 uM after 24 hrs by densitometric analysis; format: functional, cell-based
Method in brief: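 Inducible PC12 A53T α-synuclein line (doxycycline 1 μg/ml 48 h, then 24 h off-induction) treated 24 h with 100 nM PACAP with or without compound. Clearance measured by anti-HA immunoblot, densitometry relative to actin.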

[22] = system: SK-N-SH; experiment: Induction of autophagy in human SK-N-SH cells expressing EGFP-HDQ74 assessed as reduction in EGFP-HDQ74 aggregation at 500 uM after 48 hrs by densitometric analysis; format: functional, cell-based
[23] = system: PC-12; experiment: Induction of autophagy in rat stable inducible PC12 cells assessed as increase in LC3-2 level at 500 uM after 24 hrs by immunoblotting analysis; format: functional, cell-based
Method in brief: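 Stable inducible PC12 cells exposed 24 h; endogenous LC3-II measured by anti-LC3 immunoblotting, with densitometry relative to actin.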

[24] = organism: Danio rerio; experiment: Protection of neurodegeneration in zebrafish Huntington's disease model expressing EGFP-tagged huntingtin exon with EGFP-HDQ71 in rod photoreceptor assessed as decrease in […] aggregation at 100 uM; format: functional, organism-based
Method in brief: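 Transgenic zebrafish embryos kept in 0.1 mM PTU from 1 to 3 d.p.f. and screened by EGFP, then dark-reared 3–9 d.p.f. in compound in E3 medium (pH 7.2), refreshed daily. Fixed in 4% PFA, cryosectioned at 12 μm; aggregates counted over 96 μm of central eye. Mean of 10 fish; ANOVA with Dunnett test.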

[25] = organism: Danio rerio; experiment: Protection of neurodegeneration in zebrafish Huntington's disease model expressing EGFP-tagged huntingtin exon with EGFP-HDQ71 in rod photoreceptor assessed as induction of rhodopsin expression at 100 uM; format: functional, organism-based
Method in brief: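 Zebrafish larvae dosed 3–9 d.p.f. in E3 medium (daily refresh, dark-reared), lysed in 80% RIPA/100 mM DTT with protease inhibitor for 1 h on ice. Proteins run on 10% SDS-PAGE and blotted with anti-rhodopsin (Zpr3, 1:1000), anti-Zpr1 and anti-EGFP; ECL detection.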

[26] = system: COS-7; experiment: Induction of autophagy in african green monkey COS7 cells expressing EGFP-HDQ74/rheb assessed as reduction in EGFP-HDQ74 aggregation at 0.2 uM after 2 hrs; format: functional, cell-based; details: Chlorocebus aethiops
[27] = system: COS-7; experiment: Induction of autophagy in african green monkey COS7 cells expressing EGFP-LC3 assessed as increase in EGFP-LC3 vesicle at 0.2 uM after 2 hrs; format: functional, cell-based; details: Chlorocebus aethiops
Method in brief: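 COS-7 transfected 4 h with EGFP-LC3, then exposed 2 h together with 2.5 μM thapsigargin. Each EGFP-positive cell was scored positive if it had >5 EGFP-LC3 vesicles. Blinded fluorescence microscopy; triplicate, at least twice.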

[28] = organism: Danio rerio; experiment: Protection of neurodegeneration in zebrafish Huntington's disease model expressing EGFP-tagged huntingtin exon with EGFP-HDQ71 in rod photoreceptor assessed as loss of rhodopsin expression at 3 uM
[29] = system: Drosophila; experiment: Protection of neurodegeneration in Drosophila Huntington's disease model assessed as induction autophagy at 2.5 mM; format: functional, organism-based
Method in brief: (§2)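 Progeny reared on instant food with drug (from 0.5 M DMSO stock) or DMSO, at 25°C, 70% humidity, 12 h light/dark. Photoreceptors scored by pseudopupil technique 2 days after eclosion; paired t-test on experiment averages.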

[30] = system: SK-N-SH; experiment: Induction of autophagy in human SK-N-SH cells expressing EGFP-HDQ74/m-calpain assessed as inhibition of EGFP-HDQ74 aggregation at 1 uM after 48 hrs; format: functional, cell-based
[31] = system: SK-N-SH (Homo sapiens); experiment: Induction of autophagy in human SK-N-SH cells assessed as increase in LC3-2 level at 0.33 uM after 24 hrs by immunoblotting analysis
[32] = system: SK-N-SH; experiment: Induction of autophagy in human SK-N-SH cells expressing EGFP-HDQ74 assessed as inhibition of Bay K8644-induced EGFP-HDQ74 aggregation at 1 uM after 48 hrs; format: functional, cell-based
Method in brief: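 SK-N-SH cells transfected with EGFP-HDQ74 (LipofectAMINE PLUS, 4 h), then exposed alongside 1 μM (±)-Bay K8644. Proportion of EGFP-positive cells with aggregates scored at 48 h post-transfection by a blinded observer.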

[33] = organism: Danio rerio; experiment: Protection of neurodegeneration in zebrafish Huntington's disease model expressing EGFP-tagged huntingtin exon with EGFP-HDQ71 in rod photoreceptor assessed as decrease in […] aggregation at 3 uM; format: functional, organism-based
Method in brief: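 Transgenic zebrafish larvae raised in PTU to 3 d.p.f., then dark-reared 3–9 d.p.f. with drug in E3 medium (pH 7.2), refreshed daily. Fixed fish were cryosectioned at 12 μm and aggregates counted over 96 μm of the central eye. Means from 10 fish per group; ANOVA with Dunnett's test.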

[34] = organism: Danio rerio; experiment: Protection of neurodegeneration in zebrafish Huntington's disease model expressing EGFP-tagged huntingtin exon with EGFP-HDQ71 in rod photoreceptor assessed as decrease in […] aggregation at 3 uM
[35] = system: Drosophila; experiment: Protection of neurodegeneration in Drosophila Huntington's disease model assessed as induction autophagy at 1.25 mM; format: functional, organism-based; method in brief: as §2

SMILES: CSCC[C@@H](C=O)NC(=O)[C@H](CC(C)C)NC(=O)[C@H](CC(C)C)NC(C)=O (Ac-Leu-Leu-Met-aldehyde)
Activity [1]: Active
Activity [2]: Active

SMILES: CCCC[C@@H](C=O)NC(=O)[C@H](CC(C)C)NC(=O)OCc1ccccc1
Activity [3]: Active
Activity [4]: Active
Activity [5]: Active
Activity [6]: Active
Activity [1]: Active
Activity [7]: Active
Activity [8]: Active
Activity [9]: Active
Activity [10]: Active

Activity [13]: Active
Activity [15]: inactive
SMILES: COC(=O)C1=C(C)NC(C)=C([N+](=O)[O-])C1c1ccccc1C(F)(F)F (racemic)
Activity [11]: Active
Activity [12]: Toxic
inhibition [14]: Dose-dependent effect
Activity [16]: Active
Activity [17]: inactive
Activity [18]: inactive

SMILES: C[C@H]1O[C@@H](n2cnc3c(N)ncnc32)C[C@@H]1O
Activity [19]: Active
Activity [20]: Active
Activity [21]: Active
Activity [22]: Active
Activity [23]: Active
Activity [24]: Active
Activity [25]: Active

SMILES: CO[C@H]1C[C@@H]2CC[C@@H](C)[C@@](O)(O2)C(=O)C(=O)N2CCCC[C@H]2C(=O)O[C@H]([C@H](C)C[C@@H]2CC[C@@H](O)[C@H](OC)C2)CC(=O)[C@H](C)/C=C(\C)[C@@H](O)[C@@H](OC)C(=O)[C@H](C)C[C@H](C)/C=C/C=C/C=C/1C
Activity [26]: Active
Activity [27]: Active

Activity [28]: inactive
Activity [15]: Active
Activity [33]: Active
Activity [34]: Active
SMILES: COc1ccc(CCN(C)CCCC(C#N)(c2ccc(OC)c(OC)c2)C(C)C)cc1OC (stereo not given)
Activity [29]: Active
Activity [30]: inactive
Activity [31]: Active
Activity [32]: Active
Activity [35]: Active
Activity [16]: Active
Activity [17]: inactive
Activity [18]: Active
